Assay results pooled from the literature.
RPS6KA6: Ribosomal protein S6 kinase alpha-6 (RPS6KA6, Homo sapiens, UniProt Q9UK32)
RPS6KA6 C-terminal kinase domain: Ribosomal protein S6 kinase alpha-6, C-terminal kinase domain (RPS6KA6, Homo sapiens, UniProt Q9UK32)
RPS6KA6 N-terminal kinase domain: Ribosomal protein S6 kinase alpha-6, N-terminal kinase domain (RPS6KA6, Homo sapiens, UniProt Q9UK32)

| Compound | target | observed | action | technique | concentration | measurement | value |
| --- | --- | --- | --- | --- | --- | --- | --- |
| Nc1nc(Nc2ccc(S(N)(=O)=O)cc2)nn1C(=O)c1c(F)cccc1F | RPS6KA6 | cell-free assay |  |  | 0.5 µM | remaining signal | 24.7% |
| Cn1c2c(c3ccc(Cl)c(Cl)c31)C(C#N)C(C)(C)NC2=O (stereo not shown) | RPS6KA6 | thermal stability |  | DSF | 10 µM | ΔTm | 2.6 °C |
| Cn1cc(Cl)c2c(Oc3c(F)cc(Nc4cc(Cl)nc(N)n4)cc3F)ccnc21 | RPS6KA6 C-terminal kinase domain | cell-free assay |  | competition with immobilised ligand | 0.1 µM | remaining binding | 100% |
| C[S+]([O-])c1ccc(-c2nc(-c3ccncc3)c(-c3ccc(F)cc3)[nH]2)cc1 (stereo not shown) | RPS6KA6 | cell-free assay |  |  | 0.5 µM | remaining signal | 110% |
| Cc1nc(C2CCN(C(=O)c3ccc(OC(F)(F)F)cc3N)CC2)c2ncc(N3CCN(C)CC3)cc2n1 | RPS6KA6 C-terminal kinase domain | cell-free assay |  | competition with immobilised ligand | 1 µM | remaining binding | 100% |
| Nc1ncnc2occ(-c3ccc(NC(=O)Nc4cc(C(F)(F)F)ccc4F)cc3)c12 | RPS6KA6 C-terminal kinase domain | cell-free assay | inhibitor |  | 20 µM | remaining signal | 18% |
| O=C(Nc1cnn(-c2csc(C(=O)NC3COC3)c2)c1)Nc1ccccc1Cl | RPS6KA6 | enzyme activity | inhibitor |  | 5 µM | remaining activity | 107% |
| Cc1ccc(C(=O)Nc2ccc(CN3CCN(C)CC3)c(C(F)(F)F)c2)cc1C#Cc1cnc2cccnn12 | RPS6KA6 | enzyme activity | inhibitor |  | 23.5 nM | remaining activity | 93% |
| O=C1NC(=O)c2cc(Nc3ccc(F)cc3)c(Nc3ccc(F)cc3)cc21 | RPS6KA6 | cell-free assay |  |  | 0.5 µM | remaining signal | 97.4% |
| CN1CCC2(CC1)NC(=O)c1c(c3ccc(Cl)c(Cl)c3n1C)C2C#N (racemic) | RPS6KA6 | thermal stability |  | DSF | 10 µM | ΔTm | 0 °C |
| CCC(=N\O)/C(C)=C/c1ccc(F)cc1 | RPS6KA6 C-terminal kinase domain | cell-free assay |  | competition with immobilised ligand | 1 µM | remaining binding | 94% |
| CCCS(=O)(=O)Nc1ccc(F)c(C(=O)c2c[nH]c3ncc(-c4ccc(Cl)cc4)cc23)c1F | RPS6KA6 | enzyme activity | inhibitor |  | 1 µM | inhibition | < 10% |
| N#CC1c2c([nH]c3c(Cl)c(Cl)ccc23)C(=O)NC12CCCCC2 (racemic) | RPS6KA6 | thermal stability |  | DSF | 10 µM | ΔTm | 1.6 °C |
| CS(=O)(=O)N1CCCC(NC(=O)[C@H](CCC2CCCCC2)NC(=O)c2ccc(CNC(=O)c3cnc4ccccn34)cc2)C1 (stereo partly shown) | RPS6KA6 N-terminal kinase domain | cell-free assay |  | competition with immobilised ligand | 0.1 µM | remaining binding | 97% |
| Cc1cc(NC(=O)c2cccc3cc(-c4cccc5[nH]nc(N)c45)ccc23)ccc1F | RPS6KA6 | enzyme activity | inhibitor |  | 0.1 µM | activity vs control | 94% |
| CS(=O)(=O)CCNCc1ccc(-c2ccc3ncnc(Nc4ccc(OCc5cccc(F)c5)c(Cl)c4)c3c2)o1 | RPS6KA6 | cell-free assay |  |  | 0.5 µM | remaining signal | 108% |
| Cn1c2c(Cl)c(Cl)ccc2c2cc(N)[nH]c(=O)c21 | RPS6KA6 | thermal stability |  | DSF | 10 µM | ΔTm | 3.3 °C |

| Compound | target | observed | action | technique | concentration | measurement | value |
| --- | --- | --- | --- | --- | --- | --- | --- |
| COc1cc(Cl)c(C(=O)N[C@@H](CN[C@H]2CC[C@@H](N)CC2)Cc2ccc(C#N)cc2)cc1-c1ccc(CN[C@H](C)c2ccc(C)cc2)o1 | RPS6KA6 | enzyme activity | inhibitor |  | 1 µM | remaining activity | 97% |
| CCOc1cc(-c2nncn2C)ccc1Nc1ncc2cc(C)nc(NCC(C)(C)C)c2n1 | RPS6KA6 | enzyme activity | inhibitor | FRET | 1 µM | inhibition | 24% |
| CC(C)(O)[C@H]1CC[C@H](Nc2ccc3ncc(-c4cccc(C(F)(F)F)c4)n3n2)CC1 | RPS6KA6 | enzyme activity | inhibitor |  | 1 µM | remaining activity | 91.7% |
| c1cnn2ncc(-c3ccnc(N4CCC45COC5)n3)c2c1 | RPS6KA6 C-terminal kinase domain | binding |  | competition with immobilised ligand | 1 µM | remaining binding | 66% |
| C[C@@H]1CCN(C(=O)CC#N)C[C@@H]1N(C)c1ncnc2[nH]ccc12 | RPS6KA6 | cell-free assay | inhibitor |  | 0.5 µM | remaining signal | 98.1% |
| CN(CCCC(F)(F)F)c1nccc(-c2cnn3ncccc23)n1 | RPS6KA6 C-terminal kinase domain | binding |  | competition with immobilised ligand | 1 µM | remaining binding | 100% |
| COc1ccc2cc(OCC3(C(=O)O)CN(C(=O)c4ccc(F)cc4)C3)ccc2c1 | RPS6KA6 N-terminal kinase domain | cell-free assay |  | competition with immobilised ligand | 1 µM | remaining binding | 77% |
| C[C@@H]1CCN(c2nccc(-c3cnn4ncccc34)n2)C1 | RPS6KA6 N-terminal kinase domain | binding |  | competition with immobilised ligand | 1 µM | remaining binding | 71% |
| O=C(N[C@H]1CCCCC/C=C\C2C[C@@]2(C(=O)O)NC(=O)[C@@H]2C[C@@H](Oc3ccncc3)CN2C1=O)OC1CCCC1 (stereo partly shown) | RPS6KA6 N-terminal kinase domain | binding |  | competition with immobilised ligand | 1 µM | remaining binding | 60% |
| CC(C)(C)c1nc(-c2cccc(NS(=O)(=O)c3c(F)cccc3F)c2F)c(-c2ccnc(N)n2)s1 | RPS6KA6 | enzyme activity | inhibitor | radiometric | 1 µM | remaining activity | 98% |
| CC/C(=N\NC(=O)C(C)Nc1ccccc1)c1ccc(O)c(C)c1O (stereo not shown) | RPS6KA6 | enzyme activity | inhibitor |  | 0.1 µM | inhibition | 28.6% |
| CNC(=O)c1cc(Oc2ccc(NC(=O)Nc3ccc(Cl)c(C(F)(F)F)c3)cc2)ccn1 | RPS6KA6 | enzyme activity | inhibitor |  | 10 µM | inhibition | -16% |
| O=C(Nc1cnn(-c2csc(C(=O)NC3COC3)c2)c1)Nc1c(F)cccc1Cl | RPS6KA6 | enzyme activity | inhibitor |  | 5 µM | remaining activity | 92.2% |
| Cn1nc(C(=O)NCc2ccc(C(=O)O)cc2)cc1-c1ccc2[nH]ccc2c1 | RPS6KA6 C-terminal kinase domain | cell-free assay |  | competition with immobilised ligand | 0.1 µM | remaining binding | 85% |
| N[C@@H]1CCN(c2nccc(-c3cnn4ncccc34)n2)C1 | RPS6KA6 C-terminal kinase domain | binding |  | competition with immobilised ligand | 1 µM | remaining binding | 100% |
| O=C(NS(=O)(=O)c1ccc(NCC2CCOCC2)c([N+](=O)[O-])c1)c1ccc(N2CCN(Cc3ccc(C(F)(F)F)cc3-c3ccc(Cl)cc3)CC2)cc1Oc1cnc2[nH]ccc2c1 | RPS6KA6 N-terminal kinase domain | cell-free assay |  | competition with immobilised ligand | 1 µM | remaining binding | 100% |
| COc1cc2ncnc(Nc3ccc(Oc4ccccc4)c(C)c3C)c2cc1OC | RPS6KA6 | enzyme activity | inhibitor |  | 1 µM | inhibition | 19% |
